Source: ChEMBL document CHEMBL4382264, “Melanogenesis-Inhibitory and Cytotoxic Activities of Triterpene Glycoside Constituents from the Bark of Albizia procera” (J Nat Prod, 2018)
Active and inactive are the calls of the source. The rule behind the calls is not given here.

Tests used:
B16-F10 [1] = test: Selectivity index, ratio of compound effect for cytotoxicity against non-stimulated mouse B16F10 cells assessed as cell viability at 100 uM to compound effect for inhibition of alpha-MSH-stimulated melanogenesis in mouse B16F10 cells assessed as melanin content at 100 uM
[2] = Selectivity index, ratio of IC50 for human […] cells to IC50 for human A549 cells
Method in brief: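 Selectivity index equals the IC50 against WI38 normal cells divided by the IC50 against A549 cells.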

B16-F10 [3] = test: Inhibition of alpha-MSH-stimulated melanogenesis in mouse B16F10 cells assessed as melanin content at 10 uM measured after 48 hrs relative to control; format: functional; set-up: scale not given: the % may be the effect or the level left
Method in brief: (§1)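 B16F10 cells treated with test sample plus 0.10 μM α-MSH for 48 h. Melanin solubilized in 2 N NaOH–10% DMSO and read at 405 nm. Expressed as % of DMSO-treated cells (DMSO 2 μL·mL−1). Mean ± SD, n = 3.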

HL-60 [4] = test: Induction of apoptosis in human HL60 cells assessed as increase in cleaved caspase-8 expression at 3 uM after 24 to 48 hrs by Western blot analysis; format: functional, cell-based
Method in brief: (§2)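 HL60 cells treated with 3.0 μM for 24 and 48 h, then lysed in RIPA buffer. Total protein cleared by centrifugation and quantified by BCA. Procaspase and cleaved caspase-3, -8 and -9 levels assessed by Western blot.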

SK-BR-3 = test: Cytotoxicity against human SKBR3 cells assessed as reduction in cell viability after 48 hrs by MTT assay; format: functional, cell-based; conditions: SK-BR-3, 48 h
Method in brief: (§3)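 Cells exposed to compounds from 1 × 10−4 to 1 × 10−6 M for 48 h. Viability read by MTT. IC50 derived from five concentrations, each run in triplicate.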

B16-F10 [5] = test: Inhibition of alpha-MSH-stimulated melanogenesis in mouse B16F10 cells assessed as melanin content at 100 uM measured after 48 hrs relative to control; format: functional; set-up: scale not given: the % may be the effect or the level left; method in brief: as §1
HL-60 [6] = test: Induction of apoptosis in human HL60 cells assessed as chromatin condensation at 1 to 3 uM after 24 hrs by Hoechst 33342 staining based fluorescence microscopic analysis; format: functional, cell-based
Method in brief: (§4)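 HL60 cells treated for 24 h, fixed in 4% paraformaldehyde, and nuclei stained with Hoechst 33342. Cell shrinkage, nuclear fragmentation and chromatin condensation scored by fluorescence microscopy.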

HL-60 [7] = test: Induction of apoptosis in human HL60 cells assessed as cell shrinkage at 0.3 to 3 uM after 24 hrs by Hoechst 33342 staining based fluorescence microscopic analysis; format: functional; conditions: 1 to 3 uM, in the assay text read “1 to 3 uM” for “0.3 to 3 uM”; method in brief: as §4
HL-60 [8] = test: Induction of apoptosis in human HL60 cells assessed as early apoptotic cells at 3 uM after 48 hrs by Annexin V-FITC/propidium iodide staining based flow cytometry (reference value: 0.8%); format: functional
Method in brief: (§5)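 HL60 cells cultured with 3.0 μM for 0, 24 and 48 h. Cells stained with annexin V-FITC and propidium iodide and analyzed by flow cytometry for early and late apoptotic fractions. Mean of three experiments, compared against an untreated negative control.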

[9] = Cytotoxicity against non-stimulated mouse B16F10 cells assessed as cell viability at 10 uM relative to control; format: cell-based, B16-F10; conditions: read-out: Activity
Method in brief: (§6)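 B16 melanoma cells tested for viability at 10 or 100 μM. Absorbance read at 570 nm (test) minus 630 nm (reference). Expressed as % of DMSO control (DMSO 2 μL·mL−1). Mean ± SD, n = 3.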

HL-60 [10] = test: Induction of apoptosis in human HL60 cells assessed as early apoptotic cells at 3 uM after 24 hrs by Annexin V-FITC/propidium iodide staining based flow cytometry (reference value: 2.4%); format: functional; method in brief: as §5
HL-60 [11] = test: Induction of apoptosis in human HL60 cells assessed as increase in cleaved caspase-9 expression at 3 uM after 24 to 48 hrs by Western blot analysis; format: functional, cell-based; method in brief: as §2
B16-F10 [12] = test: Selectivity index, ratio of compound effect for cytotoxicity against non-stimulated mouse B16F10 cells assessed as cell viability at 10 uM to compound effect for inhibition of alpha-MSH-stimulated melanogenesis in mouse B16F10 cells assessed as melanin content at 10 uM
AZ-521 cell line = test: Cytotoxicity against human AZ-521 cells assessed as reduction in cell viability after 48 hrs by MTT assay; format: functional, cell-based; conditions: AZ-521, 48 h; method in brief: as §3
HL-60 [13] = test: Induction of apoptosis in human HL60 cells assessed as late apoptotic cells at 3 uM after 24 hrs by Annexin V-FITC/propidium iodide staining based flow cytometry (reference value: 3%); format: functional; method in brief: as §5
HL-60 [14] = test: Induction of apoptosis in human HL60 cells assessed as late apoptotic cells at 3 uM after 48 hrs by Annexin V-FITC/propidium iodide staining based flow cytometry (reference value: 1.9%); format: functional; method in brief: as §5
A549 = test: Cytotoxicity against human A549 cells assessed as reduction in cell viability after 48 hrs by MTT assay; format: functional, cell-based; conditions: A549, 48 h; method in brief: as §3
HL-60 [15] = test: Induction of apoptosis in human HL60 cells assessed as fragmentation of nuclei at 1 to 3 uM after 24 hrs by Hoechst 33342 staining based fluorescence microscopic analysis; format: functional, cell-based; method in brief: as §4
[16] = Cytotoxicity against non-stimulated mouse B16F10 cells assessed as cell viability at 100 uM relative to control; format: cell-based, B16-F10; conditions: read-out: Activity; method in brief: as §6
HL-60 [17] = test: Induction of apoptosis in human HL60 cells assessed as increase in cleaved caspase-3 expression at 3 uM after 24 to 48 hrs by Western blot analysis; format: functional, cell-based; method in brief: as §2
WI-38 = test: Cytotoxicity against human WI38 cells assessed as reduction in cell viability after 48 hrs by MTT assay; format: cell-based; conditions: WI-38, 48 h; method in brief: as §3
HL-60 [18] = test: Cytotoxicity against human HL60 cells assessed as reduction in cell viability after 48 hrs by MTT assay; format: functional, cell-based; conditions: HL-60, 48 h; method in brief: as §3

Row | SMILES | Ratio (B16-F10 [1]) | Ratio IC50 [2] | Activity (B16-F10 [3]) [%] | IC50 (SK-BR-3) [µM] | Activity (B16-F10 [5]) [%] | viability at 10 µM [9] [%] | Ratio (B16-F10 [12]) | IC50 (AZ-521 cell line) [µM] | IC50 (A549) [µM] | viability at 100 µM [16] [%] | IC50 (WI-38) [µM] | IC50 (HL-60 [18]) [µM] | further results
1 | C=C[C@@](C)(O)CC/C=C(\C)C(=O)O[C@H]1[C@H](O)[C@@H](O)[C@H](O[C@](C)(C=C)CCCC(C)C(=O)O[C@H]2C[C@]3(C(=O)O[C@@H]4O[C@H](CO)[C@@H](O)[C@H](O)[C@H]4O[C@@H]4O[C@@H](C)[C@H](O[C@@H]5O[C@@H](CO)[C@H](O)[C@H]5O)[C@@H](O[C@@H]5O[C@H](CO)[C@@H](O)[C@H](O)[C@H]5O)[C@H]4O)[C@H](O)C[C@]4(C)C(=CC[C@@H]5[C@@]6(C)CC[C@H](O[C@@H]7O[C@H](CO[C@@H]8OC[C@H](O)[C@H](O)[C@H]8O[C@@H]8OC[C@@H](O)[C@H](O)[C@H]8O)[C@@H](O)[C@H](O)[C@H]7O[C@@H]7O[C@H](CO)[C@@H](O)[C@H](O)[C@H]7O)C(C)(C)[C@@H]6CC[C@]54C)[C@@H]3CC2(C)C)O[C@@H]1C (stereo partly specified) | 0.51 | 16.9 | 80.9 | 1.3 | 50.7 | 103 | 0.78 | 0.5 | 0.3 | 100 | 5.1 | 0.3 | Activity (HL-60 [4]): Active; Activity (HL-60 [6]): Active; Activity (HL-60 [7]): Active; Activity (HL-60 [8]): 38.2%; Activity (HL-60 [10]): 19%; Activity (HL-60 [11]): Active; Activity (HL-60 [13]): 22.7%; Activity (HL-60 [14]): 42.2%; Activity (HL-60 [15]): Active; Activity (HL-60 [17]): Active
2 | C=C[C@@](C)(O)CC/C=C(\C)C(=O)O[C@H]1[C@H](O)[C@@H](O)[C@H](O[C@](C)(C=C)CCCC(C)C(=O)O[C@H]2C[C@]3(C(=O)O[C@@H]4O[C@H](CO)[C@@H](O)[C@H](O)[C@H]4O[C@@H]4O[C@@H](C)[C@H](O[C@@H]5O[C@@H](CO)[C@H](O)[C@H]5O)[C@@H](O[C@@H]5O[C@H](CO)[C@@H](O)[C@H](O)[C@H]5O)[C@H]4O)CC[C@]4(C)C(=CC[C@@H]5[C@@]6(C)CC[C@H](O[C@@H]7O[C@H](CO[C@@H]8OC[C@H](O)[C@H](O)[C@H]8O[C@@H]8OC[C@@H](O)[C@H](O)[C@H]8O)[C@@H](O)[C@H](O)[C@H]7O[C@@H]7O[C@H](CO)[C@@H](O)[C@H](O)[C@H]7O)C(C)(C)[C@@H]6CC[C@]54C)[C@@H]3CC2(C)C)O[C@@H]1C (stereo partly specified) | 0.74 | 3.4 | 89.2 | 1.1 | 75.2 | 110 | 0.81 | 0.4 | 0.66 | 102 | 2.2 | 0.5 | –
3 | OC[C@H]1O[C@@H](Oc2ccc(O)cc2)[C@H](O)[C@@H](O)[C@@H]1O [ARBUTIN] | 0.81 | – | 92.7 | – | 81.5 | 102 | 0.91 | – | – | 101 | – | – | –
4 | C=C[C@@](C)(O)CC/C=C(\C)C(=O)O[C@H]1[C@H](O)[C@@H](O)[C@H](O[C@](C)(C=C)CCCC(C)C(=O)O[C@H]2C[C@]3(C(=O)O[C@@H]4O[C@H](CO)[C@@H](O)[C@H](O)[C@H]4O[C@@H]4O[C@@H](C)[C@H](O[C@@H]5O[C@@H](CO)[C@H](O)[C@H]5O)[C@@H](O[C@@H]5O[C@H](CO)[C@@H](O)[C@H](O)[C@H]5O)[C@H]4O)CC[C@]4(C)C(=CC[C@@H]5[C@@]6(C)CC[C@H](O[C@@H]7O[C@H](CO[C@@H]8O[C@H](C)[C@H](O)[C@H](O)[C@H]8O[C@@H]8OC[C@@H](O)[C@H](O)[C@H]8O)[C@@H](O)[C@H](O)[C@H]7O)C(C)(C)[C@@H]6CC[C@]54C)[C@@H]3CC2(C)C)O[C@@H]1C (stereo partly specified) | 0.42 | 1.8 | 74.3 | 0.4 | 42.5 | 107 | 0.69 | 1.7 | 1.3 | 102 | 2.5 | 0.9 | –
5 | C=C[C@@](C)(O)CC/C=C(\C)C(=O)O[C@H]1[C@H](O)[C@@H](O)[C@H](O[C@](C)(C=C)CCCC(C)C(=O)O[C@H]2C[C@]3(C(=O)O[C@@H]4O[C@H](CO)[C@@H](O)[C@H](O)[C@H]4O[C@@H]4O[C@@H](C)[C@H](O[C@@H]5O[C@@H](CO)[C@H](O)[C@H]5O)[C@@H](O[C@@H]5O[C@H](CO)[C@@H](O)[C@H](O)[C@H]5O)[C@H]4O)CC[C@]4(C)C(=CC[C@@H]5[C@@]6(C)CC[C@H](O[C@@H]7O[C@H](CO[C@@H]8O[C@H](C)[C@H](O)[C@H](O)[C@H]8O[C@@H]8OC[C@@H](O)[C@H](O)[C@H]8O)[C@@H](O)[C@H](O)[C@H]7O[C@@H]7O[C@H](CO)[C@@H](O)[C@H](O)[C@H]7O)C(C)(C)[C@@H]6CC[C@]54C)[C@@H]3CC2(C)C)O[C@@H]1C (stereo partly specified) | 0.77 | 2.7 | 86.5 | 2.6 | 79.6 | 110 | 0.79 | 0.6 | 1.8 | 104 | 4.8 | 0.6 | –
6 | C=C[C@@](C)(O)CC/C=C(\C)C(=O)O[C@H]1[C@H](O)[C@@H](O)[C@H](O[C@](C)(C=C)CCCC(C)C(=O)O[C@H]2C[C@]3(C(=O)O[C@@H]4O[C@H](CO)[C@@H](O)[C@H](O)[C@H]4O[C@@H]4O[C@@H](C)[C@H](O[C@@H]5O[C@@H](CO)[C@H](O)[C@H]5O)[C@@H](O[C@@H]5O[C@H](CO)[C@@H](O)[C@H](O)[C@H]5O)[C@H]4O)[C@H](O)C[C@]4(C)C(=CC[C@@H]5[C@@]6(C)CC[C@H](O[C@@H]7O[C@H](CO[C@@H]8OC[C@H](O)[C@H](O)[C@H]8O[C@@H]8OC[C@@H](O)[C@H](O)[C@H]8O)[C@@H](O)[C@H](O)[C@H]7O)C(C)(C)[C@@H]6CC[C@]54C)[C@@H]3CC2(C)C)O[C@@H]1C (stereo partly specified) | 0.77 | 8.2 | 86.2 | 0.8 | 80 | 107 | 0.81 | 1.2 | 1 | 104 | 8.3 | 0.9 | –
